In ChEMBL document CHEMBL1154235, “Rational design and semisynthesis of betulinic acid analogues as potent topoisomerase inhibitors” (J Nat Prod, 2009):
Calls of active or inactive are those of the source. The rule behind the calls is not given here.

Tests used:
[1] = molecular target: T1, DNA topoisomerase 1 (Homo sapiens) (UniProt P11387); assay: Inhibition of topoisomerase 1 catalytic activity assessed as relaxation of supercoiled plasmid DNA at 100 uM after 30 mins by agarose gel electrophoresis
T1 sequence (whole entry): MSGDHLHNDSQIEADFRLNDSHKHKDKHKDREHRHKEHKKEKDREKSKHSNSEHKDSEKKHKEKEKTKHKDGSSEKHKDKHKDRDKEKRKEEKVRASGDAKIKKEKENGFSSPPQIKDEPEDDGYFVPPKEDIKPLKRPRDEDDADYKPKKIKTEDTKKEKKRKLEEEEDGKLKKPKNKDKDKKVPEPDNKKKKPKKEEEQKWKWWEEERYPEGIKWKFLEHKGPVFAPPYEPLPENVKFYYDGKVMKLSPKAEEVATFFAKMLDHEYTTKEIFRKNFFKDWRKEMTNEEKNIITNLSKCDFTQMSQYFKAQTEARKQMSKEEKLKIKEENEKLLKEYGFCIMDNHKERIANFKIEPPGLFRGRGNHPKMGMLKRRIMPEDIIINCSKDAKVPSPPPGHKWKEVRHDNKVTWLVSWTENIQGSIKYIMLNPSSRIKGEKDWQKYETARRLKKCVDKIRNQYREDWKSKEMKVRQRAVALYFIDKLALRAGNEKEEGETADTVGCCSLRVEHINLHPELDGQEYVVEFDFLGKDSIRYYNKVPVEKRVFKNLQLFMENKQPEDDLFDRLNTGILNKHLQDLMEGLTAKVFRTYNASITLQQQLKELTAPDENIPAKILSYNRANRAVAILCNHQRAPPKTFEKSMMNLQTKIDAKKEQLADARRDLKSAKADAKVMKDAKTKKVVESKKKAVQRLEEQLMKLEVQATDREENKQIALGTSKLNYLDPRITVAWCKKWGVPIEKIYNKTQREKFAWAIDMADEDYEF
How it was run: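 Compound at 100 µM final with topoisomerase I (2U), 37 °C 30 min. Stopped with 1% SDS, proteinase K digestion, 1% agarose TAE gel, ethidium bromide stain, imaging quantitation. Scored 0 to 3+ against camptothecin.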

[2] = molecular target: DNA topoisomerase 2-alpha (Homo sapiens) (UniProt P11388); assay: Inhibition of topoisomerase 2 alpha catalytic activity assessed as decatenation of kinetoplast DNA at 100 uM after 15 mins by agarose gel electrophoresis
SW948 = assay: Antiproliferative activity against human SW948 cells after 3 days by XTT assay; format: functional, cell-based; details: SW948, 72 h
How it was run: (§1)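 Cells plated at 4000/well and grown 1 day at 37 °C, then exposed to a range of drug concentrations for 3 more days. Read-out by XTT tetrazolium reduction on a plate reader. Each concentration run in triplicate. IC50 taken from a linear-quadratic fit. Assays repeated two or three times and reported as mean ± SE. HCT-116 kept in modified McCoy's 5a and SW948 in Leibovitz's L-15, each with 10% heat-inactivated FBS and 2 mM L-glutamine.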

HCT-116 = assay: Antiproliferative activity against human HCT116 cells after 3 days by XTT assay; format: functional, cell-based; details: HCT-116, 72 h; how it was run: as §1
MDA-MB-231 [3] = assay: Antiproliferative activity against human MDA-MB-231 cells after 3 days by MTT assay; format: functional, cell-based; details: MDA-MB-231, 72 h
How it was run: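 MDA-MB-231 cells kept in RPMI 1640 with 10% heat-inactivated FBS and 25 mM HEPES at 37 °C in 5% CO2. Plated at about 15 000/well and preincubated 1 day, then exposed to compound for 3 days at 37 °C, with doses in triplicate. MTT added for 4 h, formazan dissolved in detergent overnight at room temperature in the dark, OD read at 580 nm against a cell-free blank. Cell numbers from a calibration curve; IC50 from dose-response curves.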

HL-60(TB) = assay: Growth inhibition of human HL-60(TB) cells; format: functional
MDA-MB-231 [4] = assay: Growth inhibition of human MDA-MB-231 cells; format: functional

DNA topoisomerase 2-alpha (Homo sapiens), sequence (P11388 whole entry): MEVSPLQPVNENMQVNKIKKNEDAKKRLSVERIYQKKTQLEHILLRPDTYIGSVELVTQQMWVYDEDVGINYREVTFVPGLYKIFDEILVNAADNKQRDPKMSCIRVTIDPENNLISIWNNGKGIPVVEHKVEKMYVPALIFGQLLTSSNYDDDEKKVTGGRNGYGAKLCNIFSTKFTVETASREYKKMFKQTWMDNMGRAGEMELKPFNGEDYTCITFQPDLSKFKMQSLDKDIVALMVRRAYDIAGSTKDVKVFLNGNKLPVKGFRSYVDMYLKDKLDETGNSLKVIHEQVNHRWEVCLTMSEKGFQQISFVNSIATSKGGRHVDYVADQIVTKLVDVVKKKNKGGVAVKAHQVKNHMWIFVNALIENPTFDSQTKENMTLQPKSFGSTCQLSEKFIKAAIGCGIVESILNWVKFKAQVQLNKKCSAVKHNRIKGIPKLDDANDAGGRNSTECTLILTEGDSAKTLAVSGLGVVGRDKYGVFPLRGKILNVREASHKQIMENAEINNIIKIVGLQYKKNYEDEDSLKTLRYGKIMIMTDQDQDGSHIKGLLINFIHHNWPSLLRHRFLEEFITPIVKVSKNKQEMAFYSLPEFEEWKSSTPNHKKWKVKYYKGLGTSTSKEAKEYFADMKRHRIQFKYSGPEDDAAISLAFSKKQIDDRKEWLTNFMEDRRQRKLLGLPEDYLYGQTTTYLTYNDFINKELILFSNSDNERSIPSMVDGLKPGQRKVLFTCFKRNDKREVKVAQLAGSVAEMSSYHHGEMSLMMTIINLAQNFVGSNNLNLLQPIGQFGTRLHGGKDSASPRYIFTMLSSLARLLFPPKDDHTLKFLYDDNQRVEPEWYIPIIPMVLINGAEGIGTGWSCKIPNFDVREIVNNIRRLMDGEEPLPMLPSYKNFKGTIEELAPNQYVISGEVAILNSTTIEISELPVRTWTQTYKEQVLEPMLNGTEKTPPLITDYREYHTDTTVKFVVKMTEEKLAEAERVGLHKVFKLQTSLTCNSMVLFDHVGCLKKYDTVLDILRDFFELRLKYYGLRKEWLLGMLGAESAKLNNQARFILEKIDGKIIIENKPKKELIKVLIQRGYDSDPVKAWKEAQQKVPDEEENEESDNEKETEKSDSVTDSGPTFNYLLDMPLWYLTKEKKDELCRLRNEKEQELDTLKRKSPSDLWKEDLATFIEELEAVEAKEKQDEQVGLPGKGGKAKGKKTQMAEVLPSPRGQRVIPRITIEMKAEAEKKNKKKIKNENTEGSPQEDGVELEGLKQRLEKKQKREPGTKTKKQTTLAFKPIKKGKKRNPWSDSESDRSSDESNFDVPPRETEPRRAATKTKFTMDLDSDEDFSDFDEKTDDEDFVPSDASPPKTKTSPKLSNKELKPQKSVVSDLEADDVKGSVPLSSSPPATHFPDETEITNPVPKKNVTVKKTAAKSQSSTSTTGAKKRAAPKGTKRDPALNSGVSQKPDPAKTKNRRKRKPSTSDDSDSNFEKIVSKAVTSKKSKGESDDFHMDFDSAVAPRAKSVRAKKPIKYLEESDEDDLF

Structure (SMILES)	inhibition [1]	inhibition [2]	IC50 (SW948)	IC50 (HCT-116)	IC50 (MDA-MB-231 [3])	GI50 (HL-60(TB))	GI50 (MDA-MB-231 [4])
C=C(C)[C@@H]1CC[C@]2(C(=O)O)CC[C@]3(C)[C@H](CC[C@@H]4[C@@]5(C)CCC(=O)C(C)(C)[C@@H]5CC[C@]43C)[C@@H]12 [BETUNOLIC ACID]	inactive	inactive	19.2 µM	2.61 µM	9.77 µM	–	–
C[C@H](C=O)[C@@H]1CC[C@]2(C(=O)O)CC[C@]3(C)[C@H](CC[C@@H]4[C@@]5(C)CC[C@H](O)C(C)(C)[C@@H]5CC[C@]43C)[C@@H]12	Active	inactive	> 25 µM	> 25 µM	0.17 µM	–	–
C=C(C)[C@@H]1CC[C@]2(C(=O)O)CC[C@]3(C)[C@H](CC[C@@H]4[C@@]5(C)CC[C@H](OC(=O)Nc6ccc(-c7ccccc7)cc6)C(C)(C)[C@@H]5CC[C@]43C)[C@@H]12	inactive	Active	> 25 µM	> 25 µM	> 25 µM	–	–
C=C(C)[C@@H]1CC[C@]2(C(=O)O)CC[C@]3(C)[C@H](CC[C@@H]4[C@@]5(C)CC[C@H](OC(=O)NCc6ccccc6)C(C)(C)[C@@H]5CC[C@]43C)[C@@H]12	Active	Active	> 25 µM	22.2 µM	0.45 µM	–	–
C=C(C)[C@@H]1CC[C@]2(C(=O)O)CC[C@]3(C)[C@H](CC[C@@H]4[C@@]5(C)CC[C@H](OS(=O)(=O)c6ccccc6)C(C)(C)[C@@H]5CC[C@]43C)[C@@H]12	inactive	Active	6.84 µM	21.3 µM	0.8 µM	–	–
C=C(C)[C@@H]1CC[C@]2(C(=O)O)CC[C@]3(C)[C@H](CC[C@@H]4[C@@]5(C)CC[C@H](OC(=O)Nc6cccc7ccccc67)C(C)(C)[C@@H]5CC[C@]43C)[C@@H]12	inactive	Active	> 25 µM	> 25 µM	> 25 µM	–	–
CC[C@@]1(O)C(=O)OCc2c1cc1n(c2=O)Cc2cc3ccccc3nc2-1 [CAMPTOTHECIN]	–	–	0.16 µM	0.13 µM	–	–	–
CC1(C)[C@@H](O)CC[C@]2(C)[C@H]3CC[C@@H]4[C@H]5[C@H]([C@]6(C)CO6)CC[C@]5(C(=O)O)CC[C@@]4(C)[C@]3(C)CC[C@@H]12	inactive	inactive	> 25 µM	> 25 µM	4.08 µM	–	–
COc1cc([C@@H]2c3cc4c(cc3[C@@H](O[C@@H]3O[C@@H]5CO[C@@H](C)O[C@H]5[C@H](O)[C@H]3O)[C@H]3COC(=O)[C@H]23)OCO4)cc(OC)c1O [ETOPOSIDE]	–	Active	1.3 µM	–	–	–	–
C=C(C)[C@@H]1CC[C@]2(C(=O)NS(=O)(=O)c3ccccc3)CC[C@]3(C)[C@H](CC[C@@H]4[C@@]5(C)CC[C@H](OC(=O)NS(=O)(=O)c6ccccc6)C(C)(C)[C@@H]5CC[C@]43C)[C@@H]12	Active	Active	17.4 µM	13.3 µM	0.92 µM	–	–
C=C(C=O)[C@@H]1CC[C@]2(C(=O)O)CC[C@]3(C)[C@H](CC[C@@H]4[C@@]5(C)CC[C@H](O)C(C)(C)[C@@H]5CC[C@]43C)[C@@H]12	Active	inactive	14.9 µM	4.38 µM	1.37 µM	–	–
C=CCNC(=O)O[C@H]1CC[C@]2(C)[C@H]3CC[C@@H]4[C@H]5[C@H](C(=C)C)CC[C@]5(C(=O)O)CC[C@@]4(C)[C@]3(C)CC[C@H]2C1(C)C	inactive	Active	17.6 µM	17.7 µM	0.65 µM	–	–
C=C(C)[C@@H]1CC[C@]2(C(O)=S)CC[C@]3(C)[C@H](CC[C@@H]4[C@@]5(C)CC[C@H](OP(=S)(S)c6ccc(OC)cc6)C(C)(C)[C@@H]5CC[C@]43C)[C@@H]12 (stereo partly specified)	Active	Active	> 25 µM	> 25 µM	9.83 µM	–	–
C=C(C)[C@@H]1CC[C@]2(C(=O)O)CC[C@]3(C)[C@H](CC[C@@H]4[C@@]5(C)CC[C@H](O)C(C)(C)[C@@H]5CC[C@]43C)[C@@H]12 [BETULINIC ACID]	inactive	inactive	10.5 µM	13.5 µM	15.2 µM	3.16 µM	3.98 µM
C=C(C)[C@@H]1CC[C@]2(C(O)=S)CC[C@]3(C)[C@H](CC[C@@H]4[C@@]5(C)CCC(=O)C(C)(C)[C@@H]5CC[C@]43C)[C@@H]12	inactive	inactive	> 25 µM	> 25 µM	> 25 µM	–	–
